Test results reported in ChEMBL document CHEMBL3407339, “A novel series of thiazolyl-pyrazoline derivatives: synthesis and evaluation of antifungal activity, cytotoxicity and genotoxicity” (Eur J Med Chem, 2015).
Converted amounts (≈) assume the structure as drawn.

test system: Nakaseomyces glabratus; test: Antifungal activity against Candida glabrata clinical isolate after 48 hrs by broth microdilution assay; format: functional; details: not given
In short: (§1)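 Broth microdilution of DMSO stocks serially diluted in sterile water (4 to 0.0039 mg/mL). Yeasts grown on SDA at 37 °C for 24 h, suspended in double-strength PDB at 10⁵ spores/mL. Incubated at 37 °C for 48 h, then sprayed with 0.5% aqueous TTC. MIC = lowest concentration inhibiting visible growth. Ketoconazole reference.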

| SMILES | MIC [µg/mL] |
| --- | --- |
| Cc1ccc(C2=NN(c3nc(-c4ccc(F)cc4)cs3)C(c3ccc(F)cc3)C2)s1 (stereo not drawn) | 125 (≈ 286 µM) |
| Cc1ccc(-c2csc(N3N=C(c4ccc(C)s4)CC3c3ccc(F)cc3)n2)cc1 (stereo not drawn) | 250 (≈ 577 µM) |
| Fc1ccc(C2CC(c3ccc(Cl)s3)=NN2c2nc(-c3ccc4c(c3)OCO4)cs2)cc1 (stereo not drawn) | 125 (≈ 258 µM) |
| COc1ccc(-c2csc(N3N=C(c4ccc(Cl)s4)CC3c3ccc(F)cc3)n2)cc1 (stereo not drawn) | 125 (≈ 266 µM) |

test system: Candida albicans; test: Antifungal activity against Candida albicans ATCC 90028 after 48 hrs by broth microdilution assay; format: functional; details: ATCC 90028, 48 h; in short: as §1

| SMILES | MIC [µg/mL] |
| --- | --- |
| Cc1ccc(C2=NN(c3nc(-c4ccc(F)cc4)cs3)C(c3ccc(F)cc3)C2)s1 (stereo not drawn) | 250 (≈ 571 µM) |
| Cc1ccc(-c2csc(N3N=C(c4ccc(C)s4)CC3c3ccc(F)cc3)n2)cc1 (stereo not drawn) | 500 (≈ 1150 µM) |
| Fc1ccc(C2CC(c3ccc(Cl)s3)=NN2c2nc(-c3ccc4c(c3)OCO4)cs2)cc1 (stereo not drawn) | 250 (≈ 517 µM) |
| COc1ccc(-c2csc(N3N=C(c4ccc(Cl)s4)CC3c3ccc(F)cc3)n2)cc1 (stereo not drawn) | 250 (≈ 532 µM) |

test system: Candida tropicalis; test: Antifungal activity against Candida tropicalis NRLL Y 12968 after 48 hrs by broth microdilution assay; format: functional; details: NRLL Y 12968, 48 h; in short: as §1

| SMILES | MIC [µg/mL] |
| --- | --- |
| Cc1ccc(C2=NN(c3nc(-c4ccc(F)cc4)cs3)C(c3ccc(F)cc3)C2)s1 (stereo not drawn) | 250 (≈ 571 µM) |
| Cc1ccc(-c2csc(N3N=C(c4ccc(C)s4)CC3c3ccc(F)cc3)n2)cc1 (stereo not drawn) | 500 (≈ 1150 µM) |
| Fc1ccc(C2CC(c3ccc(Cl)s3)=NN2c2nc(-c3ccc4c(c3)OCO4)cs2)cc1 (stereo not drawn) | 250 (≈ 517 µM) |
| COc1ccc(-c2csc(N3N=C(c4ccc(Cl)s4)CC3c3ccc(F)cc3)n2)cc1 (stereo not drawn) | 250 (≈ 532 µM) |

test system: Pichia kudriavzevii; test: Antifungal activity against Candida krusei NRLL Y 7179 after 48 hrs by broth microdilution assay; format: functional; details: NRLL Y 7179, 48 h; in short: as §1

| SMILES | MIC [µg/mL] |
| --- | --- |
| Cc1ccc(C2=NN(c3nc(-c4ccc(F)cc4)cs3)C(c3ccc(F)cc3)C2)s1 (stereo not drawn) | 250 (≈ 571 µM) |
| Cc1ccc(-c2csc(N3N=C(c4ccc(C)s4)CC3c3ccc(F)cc3)n2)cc1 (stereo not drawn) | 500 (≈ 1150 µM) |
| Fc1ccc(C2CC(c3ccc(Cl)s3)=NN2c2nc(-c3ccc4c(c3)OCO4)cs2)cc1 (stereo not drawn) | 250 (≈ 517 µM) |
| COc1ccc(-c2csc(N3N=C(c4ccc(Cl)s4)CC3c3ccc(F)cc3)n2)cc1 (stereo not drawn) | 250 (≈ 532 µM) |

test system: [Candida] zeylanoides; test: Antifungal activity against Candida zeylanoides NRLL Y 1774 after 48 hrs by broth microdilution assay; format: functional; details: Dujonia zeylanoides, NRLL Y 1774, 48 h; in short: as §1

| SMILES | MIC [µg/mL] |
| --- | --- |
| Cc1ccc(C2=NN(c3nc(-c4ccc(F)cc4)cs3)C(c3ccc(F)cc3)C2)s1 (stereo not drawn) | 250 (≈ 571 µM) |
| Cc1ccc(-c2csc(N3N=C(c4ccc(C)s4)CC3c3ccc(F)cc3)n2)cc1 (stereo not drawn) | 500 (≈ 1150 µM) |
| Fc1ccc(C2CC(c3ccc(Cl)s3)=NN2c2nc(-c3ccc4c(c3)OCO4)cs2)cc1 (stereo not drawn) | 250 (≈ 517 µM) |
| COc1ccc(-c2csc(N3N=C(c4ccc(Cl)s4)CC3c3ccc(F)cc3)n2)cc1 (stereo not drawn) | 250 (≈ 532 µM) |

test system: Candida parapsilosis; test: Antifungal activity against Candida parapsilosis NRLL Y 12696 after 48 hrs by broth microdilution assay; format: functional; details: Lodderomyces parapsilosis, NRLL Y 12696, 48 h; in short: as §1

| SMILES | MIC [µg/mL] |
| --- | --- |
| Cc1ccc(C2=NN(c3nc(-c4ccc(F)cc4)cs3)C(c3ccc(F)cc3)C2)s1 (stereo not drawn) | 250 (≈ 571 µM) |
| Cc1ccc(-c2csc(N3N=C(c4ccc(C)s4)CC3c3ccc(F)cc3)n2)cc1 (stereo not drawn) | 500 (≈ 1150 µM) |
| Fc1ccc(C2CC(c3ccc(Cl)s3)=NN2c2nc(-c3ccc4c(c3)OCO4)cs2)cc1 (stereo not drawn) | 250 (≈ 517 µM) |
| COc1ccc(-c2csc(N3N=C(c4ccc(Cl)s4)CC3c3ccc(F)cc3)n2)cc1 (stereo not drawn) | 250 (≈ 532 µM) |

test system: Aspergillus flavus; test: Antifungal activity against Aspergillus flavus NRRL 980 after 72 hrs by broth microdilution assay; format: functional; details: NRRL 980, 72 h
In short: (§2)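 Compounds dissolved in DMSO, diluted in sterile distilled water from 4 to 0.0039 mg/mL. Molds grown on PDA at 25 °C for 5 days, suspended in double-strength PDB at 10⁵ spores/mL. Incubated at 25 °C for 72 h; mycelial growth read under stereo microscope. MIC = lowest concentration inhibiting visible growth. Ketoconazole reference.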

| SMILES | MIC [µg/mL] |
| --- | --- |
| Cc1ccc(C2=NN(c3nc(-c4ccc(F)cc4)cs3)C(c3ccc(F)cc3)C2)s1 (stereo not drawn) | 250 (≈ 571 µM) |
| Cc1ccc(-c2csc(N3N=C(c4ccc(C)s4)CC3c3ccc(F)cc3)n2)cc1 (stereo not drawn) | 250 (≈ 577 µM) |
| Fc1ccc(C2CC(c3ccc(Cl)s3)=NN2c2nc(-c3ccc4c(c3)OCO4)cs2)cc1 (stereo not drawn) | 250 (≈ 517 µM) |
| COc1ccc(-c2csc(N3N=C(c4ccc(Cl)s4)CC3c3ccc(F)cc3)n2)cc1 (stereo not drawn) | 250 (≈ 532 µM) |

test system: Aspergillus niger; test: Antifungal activity against Aspergillus niger ATCC 1094 after 72 hrs by broth microdilution assay; format: functional; details: ATCC 1094, 72 h; in short: as §2

| SMILES | MIC [µg/mL] |
| --- | --- |
| Cc1ccc(C2=NN(c3nc(-c4ccc(F)cc4)cs3)C(c3ccc(F)cc3)C2)s1 (stereo not drawn) | 250 (≈ 571 µM) |
| Cc1ccc(-c2csc(N3N=C(c4ccc(C)s4)CC3c3ccc(F)cc3)n2)cc1 (stereo not drawn) | 250 (≈ 577 µM) |
| Fc1ccc(C2CC(c3ccc(Cl)s3)=NN2c2nc(-c3ccc4c(c3)OCO4)cs2)cc1 (stereo not drawn) | 250 (≈ 517 µM) |
| COc1ccc(-c2csc(N3N=C(c4ccc(Cl)s4)CC3c3ccc(F)cc3)n2)cc1 (stereo not drawn) | 250 (≈ 532 µM) |

test system: Aspergillus parasiticus; test: Antifungal activity against Aspergillus parasiticus NRRL 465 after 72 hrs by broth microdilution assay; format: functional; details: NRRL 465, 72 h; in short: as §2

| SMILES | MIC [µg/mL] |
| --- | --- |
| Cc1ccc(C2=NN(c3nc(-c4ccc(F)cc4)cs3)C(c3ccc(F)cc3)C2)s1 (stereo not drawn) | 250 (≈ 571 µM) |
| Cc1ccc(-c2csc(N3N=C(c4ccc(C)s4)CC3c3ccc(F)cc3)n2)cc1 (stereo not drawn) | 250 (≈ 577 µM) |
| Fc1ccc(C2CC(c3ccc(Cl)s3)=NN2c2nc(-c3ccc4c(c3)OCO4)cs2)cc1 (stereo not drawn) | 250 (≈ 517 µM) |
| COc1ccc(-c2csc(N3N=C(c4ccc(Cl)s4)CC3c3ccc(F)cc3)n2)cc1 (stereo not drawn) | 250 (≈ 532 µM) |

test system: Fusarium solani; test: Antifungal activity against Fusarium solani NRRL 13414 after 72 hrs by broth microdilution assay; format: functional; details: NRRL 13414, 72 h; in short: as §2

| SMILES | MIC [µg/mL] |
| --- | --- |
| Cc1ccc(C2=NN(c3nc(-c4ccc(F)cc4)cs3)C(c3ccc(F)cc3)C2)s1 (stereo not drawn) | 250 (≈ 571 µM) |
| Cc1ccc(-c2csc(N3N=C(c4ccc(C)s4)CC3c3ccc(F)cc3)n2)cc1 (stereo not drawn) | 250 (≈ 577 µM) |
| Fc1ccc(C2CC(c3ccc(Cl)s3)=NN2c2nc(-c3ccc4c(c3)OCO4)cs2)cc1 (stereo not drawn) | 250 (≈ 517 µM) |
| COc1ccc(-c2csc(N3N=C(c4ccc(Cl)s4)CC3c3ccc(F)cc3)n2)cc1 (stereo not drawn) | 250 (≈ 532 µM) |

test system: A549; test: Antiproliferative activity against human A549 cells after 24 hrs by XTT assay; format: functional, cell-based; details: A549, 24 h
In short: (§3)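 A549 cells in RPMI and NIH/3T3 cells in DMEM, each with fetal calf serum, antibiotics and 7.5% NaHCO₃, at 37 °C, 5% CO₂. Seeded at 20,000 cells/well, 24 h, then compounds added in medium at 500–3.9 doses (final DMSO <0.1%) for 24 h. XTT read after 3 h at 480 nm (ref 680 nm). IC₅₀ by non-linear regression; triplicates; cisplatin control.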

| SMILES | IC50 [µg/mL] |
| --- | --- |
| Cc1ccc(C2=NN(c3nc(-c4ccc(F)cc4)cs3)C(c3ccc(F)cc3)C2)s1 (stereo not drawn) | 125 (≈ 286 µM) |
| Cc1ccc(-c2csc(N3N=C(c4ccc(C)s4)CC3c3ccc(F)cc3)n2)cc1 (stereo not drawn) | > 500 |
| Fc1ccc(C2CC(c3ccc(Cl)s3)=NN2c2nc(-c3ccc4c(c3)OCO4)cs2)cc1 (stereo not drawn) | > 500 |
| COc1ccc(-c2csc(N3N=C(c4ccc(Cl)s4)CC3c3ccc(F)cc3)n2)cc1 (stereo not drawn) | > 500 |

test system: not listed separately; test: Cytotoxicity against mouse NIH/3T3 cells after 24 hrs by XTT assay; format: cell-based; details: NIH3T3, 24 h; in short: as §3

| SMILES | IC50 [µg/mL] |
| --- | --- |
| Cc1ccc(C2=NN(c3nc(-c4ccc(F)cc4)cs3)C(c3ccc(F)cc3)C2)s1 (stereo not drawn) | > 500 |
| Cc1ccc(-c2csc(N3N=C(c4ccc(C)s4)CC3c3ccc(F)cc3)n2)cc1 (stereo not drawn) | > 500 |
| Fc1ccc(C2CC(c3ccc(Cl)s3)=NN2c2nc(-c3ccc4c(c3)OCO4)cs2)cc1 (stereo not drawn) | 73.8 (≈ 152 µM) |
| COc1ccc(-c2csc(N3N=C(c4ccc(Cl)s4)CC3c3ccc(F)cc3)n2)cc1 (stereo not drawn) | 103 (≈ 219 µM) |
